ChEMBL document CHEMBL2029255, “Quantitative and site-directed chemical modification of hypocrellins toward direct drug delivery and effective photodynamic activity” (J Med Chem, 2012)
In brackets after ≈: the same amount, converted by molar mass. Activity calls are given as the source filed them. The rule behind the calls is not given here.

How the values were obtained:
[1] = system: BGC-823; test: Cytotoxicity against human BGC823 cells assessed as cell death preincubated for 5 hrs in dark condition followed by irradiation with a 532 nm laser of 20 J/cm2 for 1000 seconds measured after 24 hrs by MTT assay; assay type: functional, cell-based; conditions: BGC-823, light or radiation study
How it was run: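 BGC823 cells in DMEM/5% FBS seeded at 5 × 10^5 cells/mL, 24 h at 37 °C, 5% CO2; photosensitizer (0, 19, 38, 57, 76 nM) in FBS-free DMEM, 5 h in dark; medium replaced, 532 nm laser irradiation 20 J/cm2 (20 mW/cm2) for 1000 s; 24 h dark; MTT 90 min, DMSO, OD 570 nm. IC50 = concentration killing 50% of cells.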

[2] = 1-Octanol-phosphate buffered saline partition coefficient of the compound at pH 7.4
[3] = system: BGC-823; test: Cytotoxicity against human BGC823 cells assessed as cell death up to 76 nM after 24 hrs by MTT assay; assay type: functional, cell-based
How it was run: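 Dark toxicity: BGC823 cells in DMEM/5% FBS seeded at 5 × 10^5 cells/mL, 24 h at 37 °C, 5% CO2; photosensitizer (0–76 nM) in FBS-free DMEM 5 h in dark; fresh medium, no irradiation, 24 h in dark; survival by MTT (90 min), formazan in DMSO, OD 570 nm.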

[4] = Photosensitization activity of the compound assessed as singlet oxygen production by DPA-bleaching method; assay type: physicochemical
[5] = Solubility of the compound in phosphate buffered saline at pH 7.4 after 12 hrs; assay type: physicochemical
How it was run: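 Compound dissolved in PBS (pH 7.4) at a series of concentrations, kept 12 h in dark; absorption spectra recorded and absorbance plotted against concentration to derive solubility; mean of three independent experiments ± SEM.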

[6] = Drug uptake in liposomes after 5 hrs; assay type: ADME, subcellular, Liposome; conditions: artificial membrane
How it was run: (§1)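 Liposomes of egg phosphatidylcholine and cholesterol (film-ultrasonic method), 0.08 g/L in PBS pH 7.4. Compound from DMSO stock (2 mg/mL) diluted in PBS to 0–8 μM final, added to liposomes with stirring; absorption spectra recorded over time; peak absorbance plotted against concentration at the equilibration time (2, 4 or 5 h, depending on compound).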

[7] = Drug uptake in liposomes after 2 hrs; assay type: ADME, subcellular, Liposome; conditions: artificial membrane; how it was run: as §1
[8] = system: BGC-823; test: Cellular uptake in human BGC823 cells at 1 uM after 5 hrs by laser confocal fluorescence microscope analysis; assay type: ADME, cell-based; conditions: bgc-823, 5 h
How it was run: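 BGC823 cells seeded on coverslips at 1 × 10^5, grown overnight at 37 °C, 5% CO2; medium removed, incubated with compound (1 μM) 5 h at 37 °C; rinsed three times with PBS, imaged by confocal microscopy with 488 nm argon laser excitation, emission 650–750 nm collected. Control without photosensitizer.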

[9] = Drug uptake in liposomes after 4 hrs; assay type: ADME, subcellular, Liposome; conditions: artificial membrane; how it was run: as §1

SMILES: COc1c2c3c4c(c(OC)c(=O)c5c(O)cc(OC)c(c6c(OC)cc(O)c(c1=O)c63)c54)C(/C(C)=N/CCCCS(=O)(=O)O)=C(C)C2
- IC50 [1]: 54 nM
- PC [2]: 7.5
- Activity [3]: inactive
- Activity [4]: 0.94
- solubility at 12 h [5]: 3900 µg/mL (≈ 5.88 mM)

SMILES: COC1=C(C(C)=O)C2=C(C)Cc3c(OC)c(=O)c(O)c4cc(OC)c5c(OC)cc(O)c6c(c2c3c4c56)C1=O
- IC50 [1]: 40 nM
- Activity [3]: inactive
- Drug uptake [6]: 7 µM
- Activity [4]: 0.76
- solubility at 12 h [5]: 4.6 µg/mL (≈ 0.0087 mM)

SMILES: COc1c2c3c4c(c(OC)c(=O)c5c(O)cc(OC)c(c6c(OC)cc(O)c(c1=O)c63)c54)C(/C(C)=N/CCCS(=O)(=O)O)=C(C)C2
- PC [2]: 4.8
- solubility at 12 h [5]: 6600 µg/mL (≈ 10.2 mM)

SMILES: COc1c2c3c4c(c(NCCS(=O)(=O)O)c(=O)c5c(O)cc(OC)c(c6c(OC)cc(O)c(c1=O)c63)c54)CC(C)=C2C(C)=O
- PC [2]: 2.2
- solubility at 12 h [5]: 9200 µg/mL (≈ 14.8 mM)
- Drug uptake [7]: 3 µM

SMILES: COc1c2c3c4c(c(OC)c(=O)c5c(O)cc(OC)c(c6c(OC)cc(O)c(c1=O)c63)c54)C(/C(C)=N/CCCCCCS(=O)(=O)O)=C(C)C2
- Activity [4]: 1.01
- solubility at 12 h [5]: 200 µg/mL (≈ 0.289 mM)

SMILES: COc1c2c3c4c(c(OC)c(=O)c5c(O)cc(OC)c(c6c(OC)cc(O)c(c1=O)c63)c54)C(/C(C)=N/CCCCCS(=O)(=O)O)=C(C)C2
- IC50 [1]: 22 nM
- Drug uptake [8]: Active
- PC [2]: 9
- Activity [3]: inactive
- Drug uptake [9]: 6.5 µM
- Activity [4]: 0.98
- solubility at 12 h [5]: 1700 µg/mL (≈ 2.51 mM)
